Shown are actives, neighbours in structure and some others; about 4% of the full set was active somewhere.
C2C12 statin: suppression of simvastatin myotoxicity; 0.78% of 330,000 active; AID 602340; rescue of ATP level, % at 7.49 µM; C2C12 myotubes + simvastatin, ATP luminescence, 48 h; scaled: DMSO 0, geranylgeraniol control 100;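 active means mean ATP rescue above about 67%, or every replicate alone reaching that limit, limit read from the data, passing the limit was not always enough; inconclusive means no clear call, values can overlap the other calls; inactive means mean under the limit and some replicate under it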;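 further: myotubes were challenged with 10 µM simvastatin during compound exposure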
FN deposit inh: fibronectin deposition inhibition. AH1F fibroblasts, Alexa488-fibronectin deposition fluorescence, overnight. inhibition, % at 12.6 µM. 0.086% of 350,000 active;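 active means mean inhibition across replicates of 30% or more, regardless of how many single replicates reach that level; inconclusive means mean under 30% yet at least half of replicates reach 30%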;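 further: positive control wells lacked labelled fibronectin entirely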
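Measured by – fluorescence 485/525 nm · System – AH1F fibroblast monolayer, labelled fibronectin deposition · Amount – 10000 cells per well · Buffer or medium – serum-reduced DMEM (2% serum) · Doses – single dose, pinned · Also added – fluorescent fibronectin at 24 nM final · Schedule – 1 h cell attachment, overnight exposure to compound and label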
E-selectin induc: E-selectin induction on HUVECs; AID 686992; 0.37% of 260,000 active; P16581; activation, % at 7.58 µM; HUVEC E-selectin immunofluorescence imaging; normalized: neutral wells 0, TNF-alpha wells 100;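 active means mean E-selectin-positive cell signal at least 10% of the positive control, reached in at least 60% of replicates, without over 20% cell loss; inconclusive means no rule given, readout overlaps actives, possibly toxicity-flagged; inactive means the rest, including those meeting only one limit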
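System: HUVEC, human umbilical vein endothelial cells; quantity: 3,000 cells/well; buffer or medium: EGM-2 medium, gelatin-coated wells; dosing: single-point compound dose; detection: immunofluorescence imaging; evaluation: % PE-positive cells; benchmarks: TNF-alpha, DMSO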
SIRT5 inh: inhibitors of human sirtuin-5 desuccinylase; Q9NXA8; Purified SirT5, succinyl-peptide AMC, trypsin-coupled fluorescence; inhibition, % at 15 µM; 1.1% of 330,000 active; AID 652115; in the data active means inhibition above about 15%; inconclusive means no clear call, values can overlap the other calls
Target sequence (Q9NXA8 whole entry, looked up): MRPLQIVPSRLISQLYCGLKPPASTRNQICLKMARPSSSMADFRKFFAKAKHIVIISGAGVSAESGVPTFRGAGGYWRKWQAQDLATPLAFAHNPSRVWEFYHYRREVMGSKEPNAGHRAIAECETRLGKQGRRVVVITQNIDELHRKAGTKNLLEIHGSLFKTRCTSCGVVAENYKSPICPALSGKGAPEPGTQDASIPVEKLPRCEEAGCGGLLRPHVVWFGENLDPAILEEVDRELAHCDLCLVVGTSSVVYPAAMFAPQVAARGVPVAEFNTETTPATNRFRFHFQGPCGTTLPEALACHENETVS
FGF22 binding: binders of recombinant human FGF22 by thermal shift. Q9HCT0. SYPRO orange fluorescence; percent of sucrose octasulfate shift, DMSO zero. activity (Tm shift, normalised), % at 9.99 µM. 1.5% of 340,000 active. AID 651658;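 active means mean Tm shift, scaled 0 neutral to 100 positive control, at about 1.3% or above, every replicate too, limit read from the data; inconclusive means no clear call, values can overlap the other calls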
Target sequence (Q9HCT0 whole entry, looked up): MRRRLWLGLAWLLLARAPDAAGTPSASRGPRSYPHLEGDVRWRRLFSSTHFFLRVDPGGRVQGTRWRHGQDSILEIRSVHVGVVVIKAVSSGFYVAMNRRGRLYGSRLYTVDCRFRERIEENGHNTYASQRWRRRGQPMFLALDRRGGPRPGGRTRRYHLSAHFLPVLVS
rRNA inh HTS: inhibits bacterial ribosomal RNA function over humanized ribosomes | E. coli WT GFP vs humanized-ribosome RFP mutants, fluorescence, 24 h; active compounds read low; DMSO median 0, no signal -100 | GFP signal change (wild-type ribosome), % (no concentration beside the values) | 1.6% of 350,000 active | AID 720706;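 active means significant combined selectivity score with lowered wild-type GFP, culture density cut under 30%, mutant RFP and density less affected; inactive means any of these conditions unmet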
* hit, by the source's call; ? = inconclusive; / = no result shown.

SMILES	C2C12 statin	FN deposit inh	E-selectin induc	SIRT5 inh	FGF22 binding	rRNA inh HTS
Clc1c(Cl)c(Cl)c2n[nH]nc2c1Cl	/	-1.8	-0.4	1.0	0.1	-53.4*
COc1ccc(-c2cc(=O)oc3cc(OCC(=O)NCc4ccccn4)ccc23)cc1	-1.0	/	/	/	0.1	/
C[C@@H]1CN([C@H](C)CO)C(=O)c2cc(-c3ccncc3)cnc2O[C@@H]1CN(C)C(=O)C1CC1	5.2	1.6	-0.1	/	/	7.3
CCCNC(=O)NC[C@H]1[C@@H](c2ccc(C3=CCCCC3)cc2)[C@@H](CO)N1C(C)=O	7.5	-15.8	0.0	4.2	0.7	-4.2
CC(C)CNC(=S)N1CCC(c2nc(-c3ccc(F)cc3)no2)CC1	-8.0	16.2	0.2	6.6	0.1	-25.6*
Cc1noc(C)c1NC(=O)Nc1ccc2c(c1)CC(=O)N([C@H](C)CO)C[C@H](C)[C@@H](CN(C)C(=O)Nc1cccc3ccccc13)O2	20.1	/	0.0	/	/	-0.6
CO[C@@H]1CN(C)C(=O)c2cc(NS(=O)(=O)c3ccc(C)cc3)ccc2OC[C@@H](C)N(Cc2nccs2)C[C@@H]1C	-5.5	-10.0	0.0	0.2	/	-0.4
O=C1NC(=O)/C(=C/c2ccc(-c3cc(C(=O)O)ccc3Cl)o2)S1	0.1	-3.2	/	25.8*	0.0	-22.5
CNC[C@@H]1Oc2ccc(NS(=O)(=O)c3cccs3)cc2C(=O)N([C@H](C)CO)C[C@@H]1C	11.7	-6.0	0.1	5.2	0.2	1.1
Cc1ccc(/C(=N/Nc2ncnc3ccccc23)C(=O)O)cc1	43.1	3.7	51.3*	1.6	-0.3	-2.7
CC(=O)NC(c1cccs1)c1cc(F)c2cccnc2c1O (centres undefined)	-12.3	-15.1	-0.3	-2.1	43.4*	11.7
Cc1cc(CNC(=O)Cc2c(F)cccc2Cl)nn1C	/	/	/	22.8*	0.1	/
Cc1ccc(S(=O)(=O)N(C)c2ccc3ccccc3c2)cc1	5.8	-0.8	/	-1.0	43.8*	-33.1
NC(=S)N/N=C/c1c(O)ccc2ccccc12	-7.5	-7.8	/	1.7	-0.2	46.1
C[C@@H]1CN([C@H](C)CO)C(=O)c2cc(C3=CCCC3)cnc2O[C@@H]1CN(C)C(=O)c1cccnc1	20.6	/	0.3	-9.5	-0.1	4.2
Cc1ccc(Nc2ccc(NCc3ccccc3)nn2)cc1C	/	6.9	/	/	/	/
COC(=O)c1ccc(N2NC(=O)/C(=C/c3ccc(-c4ccc(Cl)c(C(=O)O)c4)o3)C2=O)cc1	8.7	-0.2	/	23.5*	1.2	14.8
COCC(=O)Nc1ccc2c(c1)C(=O)N(C)C[C@@H](OC)[C@H](C)CN(Cc1ccccc1OC)[C@H](C)CO2	3.7	-2.3	-0.2	-3.3	-0.2	-0.9
CCN(CC)C(=O)CN(c1ccc2c(c1)OCO2)S(C)(=O)=O	-8.9	-8.9	/	/	/	/
O=C(C/C=N\OCc1ccc([N+](=O)[O-])cc1)Nc1ccccc1	5.2	-5.6	0.1	0.1	-0.1	-1.8
COc1ccc(CN(C)C[C@@H]2Oc3c(NS(=O)(=O)c4ccccc4)cccc3C(=O)N([C@@H](C)CO)C[C@@H]2C)cc1	-2.2	/	0.1	-2.5	-0.1	-0.1
CCOC(=O)C(C)Sc1nc2c(c(=O)[nH]c(=O)n2C)n1Cc1ccc(Cl)cc1 (centres undefined)	0.5	5.3	0.1	11.9	-0.1	-4.5
O=C(/C=C/c1ccc2c(c1)OCCCO2)c1ccccc1O	/	-1.4	0.2	0.3	0.1	-33.1*
O=C(CCn1nnc2ccccc21)N/N=C\Cc1ccccc1	/	-16.2	/	-1.5	43.2*	/
COc1ccc(CC(=O)OCC(=O)c2ccc[nH]2)cc1	10.5	6.5	/	-1.1	0.1	3.9
SMILES	C2C12 statin	FN deposit inh	E-selectin induc	SIRT5 inh	FGF22 binding	rRNA inh HTS
Cc1ccc(S(=O)(=O)N(C)C[C@H]2OCCCC[C@@H](C)Oc3ccc(NC(=O)Nc4c(C)noc4C)cc3C(=O)N([C@H](C)CO)C[C@H]2C)cc1	/	7.3	/	-0.7	-0.1	-3.1
CCCCCCSc1ccc([C@@H]2[C@@H]3C(=O)N(C)C(=O)[C@@H]3[C@]3(C(=O)OC)CCCCN23)cc1OC	0.6	1.3	0.0	2.1	0.1	7.3
Cn1c(=O)c2c(nc(Oc3ccccc3)n2C)n(C)c1=O	141.5*	/	/	/	/	/
CC(=O)NC(C)c1cc(Cl)c2cccnc2c1O (centres undefined)	18.9	0.7	0.1	-2.6	45.0*	-11.8
CCNC(=O)C[C@H]1CC[C@H]2[C@H](COc3ccc(NC(=O)Nc4cccc(Cl)c4)cc3C(=O)N2C)O1	15.0	-6.0	0.1	-0.6	/	0.0
CCCC#Cc1ccc2c(c1)O[C@@H](CN(C)C(=O)c1ccccc1)[C@@H](C)CN([C@H](C)CO)S2(=O)=O	-9.5	-1.2	96.2*	2.0	-0.4	-1.5
CCC(CC)C(=O)N(CCc1ccc(OC)cc1)Cc1nc2ccccc2c(=O)[nH]1	-23.2	/	/	-0.3	-0.1	-51.4*
COc1cccc(NC(=O)C(=O)NCCCn2ccnc2)c1	/	/	/	-0.1	43.3*	10.6
Cc1ccsc1/C=N/NC(=S)NCc1ccccc1	5.4	-27.0	0.9	2.3	0.2	-9.8
CCN1C(=O)CC(Sc2ccccc2C(=O)O)C1=O (centres undefined)	159.1*	-0.8	/	/	/	/
C[C@@H]1CN([C@@H](C)CO)C(=O)c2cccc(NC(=O)C3CC3)c2O[C@H]1CN(C)Cc1ccccc1	-2.4	/	51.8*	8.7	0.1	-3.2
O=C(C[C@H]1CC[C@H]2[C@@H](COC[C@@H](O)CN2C(=O)c2cc(Cl)cc(Cl)c2)O1)N1CCc2ccccc2C1	81.3*	7.6	-0.2	/	-0.3	-10.4
CN1CCCC(OC(=O)c2ccccc2Br)C1 (centres undefined)	6.5	1.1	0.0	-1.3	-0.1	9.6
C[C@@H]1CN([C@H](C)CO)C(=O)c2ccccc2-c2ccccc2CO[C@H]1CN(C)S(=O)(=O)c1cccs1	/	4.5	-0.2	18.1*	-0.3	-0.1
C[C@H]1CN([C@@H](C)CO)C(=O)c2cc(NC(=O)Cn3cnnn3)ccc2O[C@@H]1CN(C)S(C)(=O)=O	/	/	-11.1	-2.2	0.0	1.4

Screening results as filed in PubChem BioAssay.
